As a reminder, the EC50 is the midpoint of the concentration-response curve.

One experiment has as its target Keap1/Nrf2 (Homo sapiens, UniProt Q14145+Q16236). As to the kind of experiment: Activation of NRF2 in human U2OS cells co-expressing Keap1 (unknown origin) assessed as induction of NRF2 translocation to nucleus incubated for 6 hrs by beta-galactosidase based chemiluminescent assay. In kind it is cell-based. The essentials: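 PathHunter U2OS cells engineered to co-express enzyme donor-tagged NRF2 and nuclear-localized enzyme acceptor; Nrf2 nuclear translocation reconstitutes β-galactosidase. Cells in 96-well plates exposed to a range of compound concentrations for 6 h at room temperature (20–23 °C), then 1 h with detection reagent in the dark; chemiluminescence (RLU) read. EC50 from concentration-response curve, mean ± SEM, triplicate.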

Experiment [1] concerns the target T1, Nuclear factor erythroid 2-related factor 2 (Mus musculus) (UniProt Q60795).
T1 sequence (whole entry): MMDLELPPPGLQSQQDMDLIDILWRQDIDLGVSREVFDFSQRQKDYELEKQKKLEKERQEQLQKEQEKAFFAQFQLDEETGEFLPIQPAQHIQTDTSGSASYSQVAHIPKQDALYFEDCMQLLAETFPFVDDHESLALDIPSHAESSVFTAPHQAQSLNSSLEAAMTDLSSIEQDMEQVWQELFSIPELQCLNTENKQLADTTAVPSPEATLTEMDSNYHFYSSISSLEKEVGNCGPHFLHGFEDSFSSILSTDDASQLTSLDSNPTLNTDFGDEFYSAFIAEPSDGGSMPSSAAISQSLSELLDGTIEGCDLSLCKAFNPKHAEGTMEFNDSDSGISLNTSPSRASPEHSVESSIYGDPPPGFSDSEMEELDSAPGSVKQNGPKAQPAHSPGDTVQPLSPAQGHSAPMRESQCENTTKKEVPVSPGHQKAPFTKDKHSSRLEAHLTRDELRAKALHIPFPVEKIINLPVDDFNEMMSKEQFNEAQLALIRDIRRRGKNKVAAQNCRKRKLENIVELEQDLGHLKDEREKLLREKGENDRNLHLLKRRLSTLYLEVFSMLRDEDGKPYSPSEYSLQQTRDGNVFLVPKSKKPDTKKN
As to the kind of experiment: Activation of NRF2 in mouse BV2 cells assessed as upregulation of HO1 at 20 uM by ELISA relative to control. In kind it is cell-based. A general note: An ELISA detects its analyte on a solid surface through an enzyme-linked reagent.

Where a name gives a salt, the structure may show the parent alone.

Sequence of Keap1/Nrf2 (Q16236 whole entry): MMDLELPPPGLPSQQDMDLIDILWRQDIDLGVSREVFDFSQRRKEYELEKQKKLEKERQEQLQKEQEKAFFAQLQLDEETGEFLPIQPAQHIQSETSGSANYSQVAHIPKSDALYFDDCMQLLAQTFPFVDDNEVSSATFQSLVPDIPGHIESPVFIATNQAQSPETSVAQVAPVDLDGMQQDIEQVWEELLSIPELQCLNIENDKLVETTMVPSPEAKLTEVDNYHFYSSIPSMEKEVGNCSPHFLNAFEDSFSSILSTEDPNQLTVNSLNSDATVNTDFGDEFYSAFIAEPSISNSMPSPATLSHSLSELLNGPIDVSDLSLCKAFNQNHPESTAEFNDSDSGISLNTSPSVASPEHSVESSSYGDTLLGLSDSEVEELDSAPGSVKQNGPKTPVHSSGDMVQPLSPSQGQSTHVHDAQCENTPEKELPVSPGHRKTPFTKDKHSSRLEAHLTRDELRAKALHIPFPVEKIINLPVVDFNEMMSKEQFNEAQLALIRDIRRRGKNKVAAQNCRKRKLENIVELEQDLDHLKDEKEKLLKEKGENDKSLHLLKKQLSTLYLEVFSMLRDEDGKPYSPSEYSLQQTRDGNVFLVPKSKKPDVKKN
Sequence of Keap1/Nrf2 (Q14145 whole entry): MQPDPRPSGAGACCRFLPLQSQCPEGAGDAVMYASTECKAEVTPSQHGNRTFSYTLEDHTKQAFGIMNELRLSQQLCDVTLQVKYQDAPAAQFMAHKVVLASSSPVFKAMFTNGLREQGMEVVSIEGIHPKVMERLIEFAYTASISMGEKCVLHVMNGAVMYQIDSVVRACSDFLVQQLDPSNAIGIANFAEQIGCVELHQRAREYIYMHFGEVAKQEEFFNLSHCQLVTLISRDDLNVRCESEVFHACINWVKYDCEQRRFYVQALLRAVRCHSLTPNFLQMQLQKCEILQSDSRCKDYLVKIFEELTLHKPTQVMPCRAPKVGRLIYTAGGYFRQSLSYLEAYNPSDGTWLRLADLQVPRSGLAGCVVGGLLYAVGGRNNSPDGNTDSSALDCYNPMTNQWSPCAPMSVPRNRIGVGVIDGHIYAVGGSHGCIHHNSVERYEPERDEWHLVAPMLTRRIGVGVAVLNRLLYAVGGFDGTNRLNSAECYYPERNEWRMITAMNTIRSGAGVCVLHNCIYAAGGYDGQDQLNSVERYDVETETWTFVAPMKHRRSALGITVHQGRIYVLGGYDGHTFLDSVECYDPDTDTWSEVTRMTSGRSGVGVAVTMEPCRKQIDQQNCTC

On to `O=C(/C=C/c1cccnc1)c1ccc(OCCCN2CCOCC2)cc1`, for which the EC50 at Keap1/Nrf2 was over 5000 nM.

Consider `COC(=O)/C=C/C(=O)OC` [DIMETHYL FUMARATE], for which the EC50 on Keap1/Nrf2 worked out at 5110 nM.

For the molecule `O=C(/C=C/c1ccccc1Cl)c1ccc(OCCCN2CCOCC2)cc1`, at Keap1/Nrf2, the EC50 was 2420 nM.

Consider `COc1ccccc1/C=C/C(=O)c1ccc(OCCCN2CCOCC2)cc1`, for which, on Keap1/Nrf2, the EC50 came to 1630 nM. Further, the Activity in experiment [1] was 345%.

In the case of `CN1CCN(C(=O)COc2ccc(C(=O)/C=C/c3ccccc3)cc2)CC1`, at Keap1/Nrf2, the concentration giving a half-maximal response (EC50) turned out to be 1800 nM.

Turning to `CN1CCN(C(=O)COc2ccc(C(=O)/C=C/c3ccccc3Cl)cc2)CC1`, the EC50 on Keap1/Nrf2 is 970 nM.

Turning to `CN(C)C(=O)COc1ccc(C(=O)/C=C/c2ccccn2)cc1`, the EC50 at Keap1/Nrf2 was found to be 1100 nM.

For the molecule `O=C(/C=C/c1ccccc1C(F)(F)F)c1ccc(OCCCN2CCCC2)cc1`, the EC50 at Keap1/Nrf2 was over 1000 nM.

For `CN1CCN(C(=O)COc2ccc(C(=O)/C=C/c3ccccc3F)cc2)CC1`, the EC50 at Keap1/Nrf2 came out at 1540 nM.

As for `O=C(/C=C/c1ccccn1)c1ccc(OCC(=O)N2CCOCC2)cc1`, on Keap1/Nrf2, the EC50 is 1230 nM.

As for `O=C(/C=C/c1ccccc1C(F)(F)F)c1cccc(OCCCN2CCOCC2)c1`, the EC50 at Keap1/Nrf2 was determined as 2300 nM.

`COc1ccc(/C=C/C(=O)c2ccc(OCCCN3CCOCC3)cc2)cc1`: the EC50 at Keap1/Nrf2 amounted to 6970 nM. Besides, in experiment [1], the Activity is 166%.

In the case of `CN(C)C(=O)COc1ccc(C(=O)/C=C/c2cccnc2)cc1`, the EC50 on Keap1/Nrf2 is 1460 nM.

As for `O=C(/C=C/c1ccccn1)c1ccc(OCCCN2CCOCC2)cc1`, the EC50 on Keap1/Nrf2 was over 5000 nM. Moreover, in experiment [1], the Activity amounted to 112%.

Take `O=C(/C=C/c1cccc(C(F)(F)F)c1)c1ccc(OCCCN2CCOCC2)cc1`: the EC50 on Keap1/Nrf2 was determined as 2060 nM.

Regarding `COc1ccccc1/C=C/C(=O)c1ccc(OCCCN2CCCC2)cc1`, the EC50 on Keap1/Nrf2 came out at 990 nM. The Activity in experiment [1] worked out at 289%.

Consider `COc1ccccc1/C=C/C(=O)c1ccc(OCC(=O)N2CCOCC2)cc1`, for which the EC50 on Keap1/Nrf2 stood at 1770 nM.

For `COc1cccc(/C=C/C(=O)c2ccc(OCCCN3CCOCC3)cc2)c1`, the EC50 on Keap1/Nrf2 is 2580 nM.

As for `O=C(/C=C/c1ccc(C(F)(F)F)cc1)c1ccc(OCCCN2CCOCC2)cc1`, at Keap1/Nrf2, the EC50 was 2430 nM.

Take `O=C(/C=C/c1ccccc1Cl)c1cccc(OCCCN2CCOCC2)c1`: at Keap1/Nrf2, the EC50 is 2840 nM.

Take `COc1ccccc1/C=C/C(=O)c1ccc(OCC(=O)N2CCN(C)CC2)cc1`: the EC50 at Keap1/Nrf2 came out at 1910 nM.

Take `O=C(/C=C/c1ccccc1C(F)(F)F)c1ccc(OCCCN2CCOCC2)cc1`: the EC50 on Keap1/Nrf2 was determined as 1360 nM. In experiment [1], the Activity came out at 351%.

As to `COc1ccccc1/C=C/C(=O)c1ccc(OCCCN2CCN(C)CC2)cc1`, the EC50 at Keap1/Nrf2 was 3330 nM. Also, the Activity in experiment [1] worked out at 217%.

Consider `COc1ccccc1/C=C/C(=O)c1cccc(OCCCN2CCOCC2)c1`, for which the EC50 at Keap1/Nrf2 was 1720 nM. Besides, in experiment [1], the Activity is under 200%.

Take `O=C(/C=C/c1ccccc1Cl)c1ccc(OCCCN2CCCC2)cc1`: on Keap1/Nrf2, the EC50 worked out at 1390 nM.

As for `CN(C)C(=O)COc1ccc(C(=O)/C=C/c2ccccc2C(F)(F)F)cc1`, the EC50 at Keap1/Nrf2 came out at 1120 nM.

In the case of `COc1ccccc1/C=C/C(=O)c1ccc(OCC(=O)N(C)C)cc1`, at Keap1/Nrf2, the EC50 is 1460 nM.

`CN(C)C(=O)COc1ccc(C(=O)/C=C/c2ccncc2)cc1`: on Keap1/Nrf2, the EC50 was found to be 1360 nM.

For `O=C(/C=C/c1ccccc1C(F)(F)F)c1ccc(OCC(=O)N2CCOCC2)cc1`, the EC50 at Keap1/Nrf2 was found to be 1060 nM.

Consider `COc1ccccc1/C=C/C(=O)c1ccccc1OCCCN1CCOCC1`, for which the EC50 at Keap1/Nrf2 was found to be 5520 nM. For the same molecule, the Activity in experiment [1] was 146%.

The record behind these values is ChEMBL document CHEMBL4312006, “A novel chalcone derivative as Nrf2 activator attenuates learning and memory impairment in a scopolamine-induced mouse model” (Eur J Med Chem, 2020).
